ChEMBL document CHEMBL1147330, “Cytotoxic and antimalarial bisbenzylisoquinoline alkaloids from Cyclea barbata” (1993)
≈ marks a conversion by molar mass, not a printed value.

Legend:
Assay type in all cases: functional
P388 = experiment: Cytotoxicity against mouse P388 cells; conditions: read-out: ED50 (the source's name)
[1] = Cytotoxicity against human multidrug-resistant KBV1 cells; conditions: KB-V1, read-out: ED50 (the source's name)
[2] = Cytotoxicity against human multidrug-sensitive KB3 cells; conditions: read-out: ED50 (the source's name)
Plasmodium falciparum [3] = experiment: Antimalarial activity against chloroquine-sensitive Plasmodium falciparum D6 infected type A+ human erythrocytes by [3H]hypoxanthine uptake; conditions: read-out: ED50 (the source's name)
In short: (§1)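 P. falciparum (chloroquine-sensitive D-6, chloroquine-resistant W-2) in type A+ human erythrocytes, 6% hematocrit, RPMI-1640 with 32 mM NaHCO3, 25 mM HEPES, 10% heat-inactivated A+ human plasma; 5% O2/5% CO2/90% N2, 37°. Test compounds in duplicate at 125,000–3 ng/ml; quinine control 250–0.3 ng/ml. ED50 = 50% inhibition of parasite [3H]hypoxanthine incorporation vs zero-drug controls, by non-linear regression.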

Plasmodium falciparum [4] = experiment: Antimalarial activity against chloroquine-resistant Plasmodium falciparum W2 infected type A+ human erythrocytes by [3H]hypoxanthine uptake; conditions: read-out: ED50 (the source's name); in short: as §1

Row | SMILES | EC50 (P388) | EC50 [1] | EC50 [2] | EC50 (Plasmodium falciparum [3]) | EC50 (Plasmodium falciparum [4])
1 | COc1ccc2cc1Oc1ccc(cc1)C[C@H]1c3cc(c(OC)cc3CCN1C)Oc1c(O)c(OC)cc3c1[C@@H](C2)N(C)CC3 | 0.36 µg/mL (≈ 0.591 µM) | 11 µg/mL (≈ 18.1 µM) | 3.4 µg/mL (≈ 5.59 µM) | 0.0651 µg/mL (≈ 0.107 µM) | 0.078 µg/mL (≈ 0.128 µM)
2 | COc1ccc2cc1Oc1ccc(cc1)C[C@H]1c3c(cc(OC)c(O)c3Oc3cc4c(cc3OC)CCN(C)[C@H]4C2)CCN1C | 0.57 µg/mL (≈ 0.936 µM) | 4.4 µg/mL (≈ 7.23 µM) | 2.2 µg/mL (≈ 3.61 µM) | 0.029 µg/mL (≈ 0.0476 µM) | 0.0406 µg/mL (≈ 0.0667 µM)
3 | COc1ccc2cc1Oc1ccc(cc1)C[C@@H]1c3cc(c(OC)cc3CCN1C)Oc1c(O)c(OC)cc3c1[C@@H](C2)N(C)CC3 | 0.25 µg/mL (≈ 0.411 µM) | 11 µg/mL (≈ 18.1 µM) | 9.8 µg/mL (≈ 16.1 µM) | 0.0527 µg/mL (≈ 0.0866 µM) | 0.164 µg/mL (≈ 0.269 µM)
4 | COc1ccc2cc1Oc1ccc(cc1)C[C@H]1c3cc(c(OC)cc3CCN1C)Oc1c(OC)c(OC)cc3c1[C@H](C2)N(C)CC3 [FANCHININ] | 0.4 µg/mL (≈ 0.642 µM) | 3.7 µg/mL (≈ 5.94 µM) | 2.1 µg/mL (≈ 3.37 µM) | 0.179 µg/mL (≈ 0.287 µM) | 0.16 µg/mL (≈ 0.257 µM)
5 | COc1ccc2cc1Oc1ccc(cc1)C[C@H]1c3c(cc(OC)c(O)c3Oc3cc4c(cc3OC)CCN(C)[C@@H]4C2)CCN1C [HOMOAROMOLINE] | 0.31 µg/mL (≈ 0.509 µM) | 15 µg/mL (≈ 24.6 µM) | 3.6 µg/mL (≈ 5.91 µM) | 0.232 µg/mL (≈ 0.381 µM) | 0.451 µg/mL (≈ 0.741 µM)
6 | C=C[C@H]1CN2CC[C@H]1C[C@H]2[C@H](O)c1ccnc2ccc(OC)cc12 [QUININE] | > 5 µg/mL | > 20 µg/mL | > 20 µg/mL | 0.0076 µg/mL (≈ 0.0234 µM) | 0.0308 µg/mL (≈ 0.0949 µM)
